{"data": "Assay results of several laboratories", "TOP2A": "DNA topoisomerase 2-alpha (TOP2A, Homo sapiens, UniProt P11388)", "TNKS2": "Poly [ADP-ribose] polymerase tankyrase-2 (TNKS2, Homo sapiens, UniProt Q9H2K2)", "note": "Protocols differ between the studies behind these lines."}
{"SMILES": "C=CCn1c(=O)c2cnc(Nc3ccc(N4CCN(C)CC4)cc3)nc2n1-c1ccc2c(n1)[C@@](O)(CC)CC2", "target": "Serine/threonine-protein kinase PLK1 (PLK1, Homo sapiens, UniProt P53350)", "effect on": "target engagement in cells", "method": "BRET", "IC50 [nM]": "> 10000"}
{"SMILES": "Cc1cc2c(cc1C)N[C@H](c1ccccc1)[C@@H](O)C(=O)N2", "target": "Aurora kinase C (AURKC, Homo sapiens, UniProt Q9UQB9)", "effect on": "enzyme activity", "action": "inhibitor", "method": "ELISA", "IC50 [nM]": 211}
{"SMILES": "Fc1cccc(Nc2nc(-c3ccncc3)nc3c2CNCC3)c1", "target": "TOP2A", "effect on": "enzyme activity", "action": "inhibitor", "IC50 [nM]": 25000}
{"SMILES": "Cc1n[nH]c2ccc3nc(-c4ccc(C(=O)NCCN(C)C)cc4)c4c(c3c12)CCCCC4", "target": "Receptor-type tyrosine-protein kinase FLT3 (FLT3, Homo sapiens, UniProt P36888, D835Y)", "effect on": "enzyme activity", "action": "inhibitor", "IC50 [nM]": 34}
{"SMILES": "CN1CCC(CNc2ccc3ncc(-c4cccc(OC(F)(F)F)c4)n3n2)CC1", "target": "5-hydroxytryptamine receptor 2B (HTR2B, Homo sapiens, UniProt P41595)", "effect on": "calcium signal", "action": "antagonist", "IC50 [nM]": 2810}
{"SMILES": "CNC(=O)[C@H](Cc1c[nH]c2ccccc12)NC(=O)[C@@H](CC(=O)NO)CC(C)C", "target": "Stromelysin-1 (MMP3, Homo sapiens, UniProt P08254)", "effect on": "enzyme activity", "action": "inhibitor", "IC50 [nM]": 12.5}
{"SMILES": "COc1cc(-c2ccccc2)ncc1C(=O)Nc1ccc2c(=O)[nH]c(-c3ccc(C(C)(C)O)cc3)nc2c1", "target": "TNKS2", "effect on": "enzyme activity", "action": "inhibitor", "IC50 [nM]": 3.46}
{"SMILES": "CNc1cccc(Nc2nc(-c3ccncc3)nc3c2CNCC3)c1", "target": "TOP2A", "effect on": "enzyme activity", "action": "inhibitor", "IC50 [nM]": 160000}
{"SMILES": "CC(C)(O)c1ccc(-c2nc3cc(NC(=O)c4ccc(-c5ccccc5)cc4)ccc3c(=O)[nH]2)cc1", "target": "TNKS2", "effect on": "enzyme activity", "action": "inhibitor", "IC50 [nM]": 35}
{"SMILES": "CN(C)CCNC(=O)c1ccc(-c2nc3ccc4[nH]ncc4c3c3c2CCCCC3)cc1", "target": "Receptor-type tyrosine-protein kinase FLT3 (FLT3, Homo sapiens, UniProt P36888, F691L)", "effect on": "enzyme activity", "action": "inhibitor", "IC50 [nM]": 287}
{"SMILES": "COc1cccc(Nc2nc(-c3ccncc3)nc3c2CNCC3)c1", "target": "TOP2A", "effect on": "enzyme activity", "action": "inhibitor", "IC50 [nM]": 120000}
{"SMILES": "Cc1n[nH]c2ccc3nc(-c4ccc(C(=O)NCCN(C)C)cc4F)c4c(c3c12)CCCCC4", "target": "Receptor-type tyrosine-protein kinase FLT3 (FLT3, Homo sapiens, UniProt P36888)", "effect on": "enzyme activity", "action": "inhibitor", "IC50 [nM]": 138}
{"SMILES": "CCCCCCC#Cc1cncc(-c2nnc(SCc3cc([N+](=O)[O-])cc([N+](=O)[O-])c3)n2C2CCNCC2)c1", "target": "mraY (Staphylococcus aureus, UniProt Q2FZ93)", "effect on": "enzyme activity", "action": "inhibitor", "IC50 [nM]": "~100000"}
{"SMILES": "CN(C)CCNC(=O)c1ccc(-c2nc3ccc4[nH]ncc4c3c3c2CCCC3)c(F)c1", "target": "Receptor-type tyrosine-protein kinase FLT3 (FLT3, Homo sapiens, UniProt P36888, ITD)", "effect on": "enzyme activity", "action": "inhibitor", "IC50 [nM]": 112}
{"SMILES": "CC(C)(O)c1ccc(-c2nc3cc(NC(=O)c4cnc(OCc5ccccc5)nc4)ccc3c(=O)[nH]2)cc1", "target": "TNKS2", "effect on": "enzyme activity", "action": "inhibitor", "IC50 [nM]": 16.3}
